Series [1] concerns Candida albicans. The series is described as follows: Antifungal activity against Candida albicans ATCC MYA-2876 after 48 hrs by CLSI M27-A3 method. The series is classed as functional. The settings on record: ATCC MYA-2876, 48 h.
The next series concerns Candida parapsilosis. The experiment in a line: Antifungal activity against Candida parapsilosis ATCC 22019 after 48 hrs by CLSI M27-A3 method. The series is classed as functional. The settings on record: Lodderomyces parapsilosis, ATCC 22019, 48 h.
Series [2] deals with Candida albicans. The series is described as follows: Antifungal activity against Candida albicans ATCC 64124 after 48 hrs by CLSI M27-A3 method. In kind it is functional. The note with it: ATCC 64124, 48 h.
Series [3] relates to Candida albicans. The experiment in a line: Antifungal activity against Candida albicans ATCC MYA-2310 after 48 hrs by CLSI M27-A3 method. The settings on record: ATCC MYA-2310, 48 h. The series is classed as functional.
Series [4] in a line: Cytotoxicity against human BEAS2B cells assessed as reduction in cell survival after 24 hrs by resazurin assay. The series is classed as cell-based. The note with it: BEAS-2B. The gist of the method:
(§1)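 Human A549 cells treated 24 h; BEAS 2B cells treated 6 h or 24 h. DMSO-treated cells served as negative control and Triton X-treated cells as positive control. Read-out was cell survival.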
For orientation: Alamar Blue is a resazurin reagent that responds to reducing activity.

A further series deals with Aspergillus flavus. The series is described as follows: Antifungal activity against Aspergillus flavus ATCC MYA-3631 after 48 hrs by CLSI M38-A2 method. The series is classed as functional. The settings on record: ATCC MYA-3631, 48 h.
In a further series the test system is A549. The experiment in a line: Cytotoxicity against human A549 cells assessed as reduction in cell survival after 24 hrs by resazurin assay. In kind it is cell-based. The note with it: A549, 24 h. The gist of the method: as §1
The test system of the next series is Nakaseomyces glabratus. The experiment in a line: Antifungal activity against Candida glabrata ATCC 2001 after 48 hrs by CLSI M27-A3 method. In kind it is functional. The note with it: CBS 138, 48 h.
The nature of series [5]: Cytotoxicity against human BEAS2B cells assessed as reduction in cell survival after 6 hrs by resazurin assay. The series is classed as cell-based. The settings on record: beas-2b. The gist of the method:
as §1

The test system of a further series is Pichia kudriavzevii. The experiment in a line: Antifungal activity against Candida krusei ATCC 6258 after 48 hrs by CLSI M27-A3 method. The note with it: ATCC 6258, 48 h. In kind it is functional.
For series [6], the system named is Candida albicans. The experiment in a line: Antifungal activity against Candida albicans ATCC MYA-1237 after 48 hrs by CLSI M27-A3 method. In kind it is functional. The settings on record: ATCC MYA-1237, 48 h.
Series [7] deals with Candida albicans. The series is described as follows: Antifungal activity against Candida albicans ATCC 10231 after 48 hrs by CLSI M27-A3 method. The series is classed as functional. The settings on record: ATCC 10231, 48 h.
For the next series, the system named is Aspergillus nidulans. The experiment in a line: Antifungal activity against Aspergillus nidulans ATCC 38163 after 48 hrs by CLSI M38-A2 method. The series is classed as functional. The note with it: ATCC 38163, 48 h.
Another series deals with Aspergillus terreus. The experiment in a line: Antifungal activity against Aspergillus terreus ATCC MYA3633 after 48 hrs by CLSI M38-A2 method. The series is classed as functional. The settings on record: ATCC MYA3633, 48 h.
Series [8] relates to Candida albicans. The experiment in a line: Antifungal activity against Candida albicans ATCC MYA-1003 after 48 hrs by CLSI M27-A3 method. The series is classed as functional. The note with it: ATCC MYA-1003, 48 h.
The test system of series [9] is Candida albicans. The series is described as follows: Antifungal activity against Candida albicans ATCC MYA-90819 after 48 hrs by CLSI M27-A3 method. In kind it is functional. The settings on record: ATCC MYA-90819, 48 h.

Structures are written as SMILES. Values after ≈ are worked out from the molar mass of the structure shown.

The MIC is the least concentration at which growth counts as inhibited. Low readings indicate a more susceptible organism, high ones a less susceptible organism. What is called IC50 is the concentration at which inhibition is half-maximal.

As to `C#CCOc1ccc(-c2nc3ccc(-c4nc5ccc(N6CCN(C)CC6)cc5[nH]4)cc3[nH]2)cc1`, the MIC against Candida albicans [1] is 7.8 µg/mL (≈ 16.9 µM); against Candida parapsilosis it was 1.95 µg/mL (≈ 4.22 µM); in the series on Candida albicans [2] it was 31.2 µg/mL (≈ 67.5 µM); in the series with Candida albicans [3], 7.8 µg/mL (≈ 16.9 µM); with Aspergillus flavus, > 31.2 µg/mL; in the series with Nakaseomyces glabratus, 7.8 µg/mL (≈ 16.9 µM). Moreover, the MIC against Pichia kudriavzevii is 7.8 µg/mL (≈ 16.9 µM); in the series with Candida albicans [6] it was > 31.2 µg/mL; against Candida albicans [7], 7.8 µg/mL (≈ 16.9 µM). Further, the 50% inhibitory concentration (IC50) in [4] was determined as 0.98 µg/mL (≈ 2.12 µM); with A549 it was 15.6 µg/mL (≈ 33.7 µM). Moreover, in series [5], the Activity entry is “Non-toxic”.
As for `COc1ccc(-c2nc3cc(-c4nc5cc(N6CCN(C)CC6)ccc5[nH]4)ccc3[nH]2)cc1`, the MIC with Aspergillus nidulans is 15.6 µg/mL (≈ 35.6 µM); in the series with Candida albicans [1], 15.6 µg/mL (≈ 35.6 µM); against Candida parapsilosis it was 3.9 µg/mL (≈ 8.89 µM); against Candida albicans [2], 31.2 µg/mL (≈ 71.1 µM); against Candida albicans [3] it was 7.8 µg/mL (≈ 17.8 µM); against Aspergillus flavus, 31.2 µg/mL (≈ 71.1 µM). Further, the minimum inhibitory concentration (MIC) in the series on Aspergillus terreus was 15.6 µg/mL (≈ 35.6 µM); against Nakaseomyces glabratus it was 3.9 µg/mL (≈ 8.89 µM); with Candida albicans [8], > 31.2 µg/mL; against Candida albicans [9], 15.6 µg/mL (≈ 35.6 µM); with Pichia kudriavzevii, 31.2 µg/mL (≈ 71.1 µM); with Candida albicans [6], 15.6 µg/mL (≈ 35.6 µM). Further, the MIC in the series with Candida albicans [7] came out at 15.6 µg/mL (≈ 35.6 µM). Further, the IC50 in [4] was determined as 1.95 µg/mL (≈ 4.45 µM); with A549, 0.98 µg/mL (≈ 2.23 µM). Also, the Activity result in series [5] is on record as “Non-toxic”.
On to `CCCCCN1CCN(c2ccc3nc(-c4ccc5nc(-c6ccc(OCC)cc6)[nH]c5c4)[nH]c3c2)CC1`, for which the MIC against Aspergillus nidulans, against Candida albicans [1], against Candida parapsilosis, in the series on Candida albicans [2], against Candida albicans [3] and in the series with Aspergillus flavus was > 31.2 µg/mL each time. The minimum inhibitory concentration (MIC) in the series on Aspergillus terreus, with Nakaseomyces glabratus, in the series on Candida albicans [8], against Candida albicans [9], against Pichia kudriavzevii and against Candida albicans [6] was > 31.2 µg/mL in each case. Further, the minimal inhibitory concentration (MIC) against Candida albicans [7] is > 31.2 µg/mL.
Take `CCCCCCCCCCCCOc1ccc(-c2nc3ccc(-c4nc5ccc(N6CCN(C)CC6)cc5[nH]4)cc3[nH]2)cc1`: the MIC in the series with Aspergillus nidulans, against Candida albicans [1], in the series on Candida parapsilosis, with Candida albicans [2], in the series with Candida albicans [3] and in the series on Aspergillus flavus was > 31.2 µg/mL throughout. Also, the minimal inhibitory concentration (MIC) against Aspergillus terreus, with Nakaseomyces glabratus, in the series on Candida albicans [8], with Candida albicans [9], against Pichia kudriavzevii and with Candida albicans [6] was > 31.2 µg/mL each time. The minimal inhibitory concentration (MIC) against Candida albicans [7] was > 31.2 µg/mL.
With `CCCN1CCN(c2ccc3nc(-c4ccc5nc(-c6ccc(OCC)cc6)[nH]c5c4)[nH]c3c2)CC1`, the MIC with Aspergillus nidulans, in the series with Candida albicans [1], in the series with Candida parapsilosis, against Candida albicans [2], against Candida albicans [3] and against Aspergillus flavus was > 31.2 µg/mL throughout. For the same compound, the minimal inhibitory concentration (MIC) was > 31.2 µg/mL against Aspergillus terreus; > 31.2 µg/mL against Nakaseomyces glabratus; > 31.2 µg/mL in the series on Candida albicans [8]; > 31.2 µg/mL in the series with Candida albicans [9]; 15.6 µg/mL (≈ 32.5 µM) in the series on Pichia kudriavzevii; > 31.2 µg/mL in the series with Candida albicans [6]. In addition, the MIC against Candida albicans [7] is > 31.2 µg/mL.
Turning to `C#CCOc1ccc(-c2nc3ccc(-c4nc5ccc(N6CCN(CCC)CC6)cc5[nH]4)cc3[nH]2)cc1`, the minimum inhibitory concentration (MIC) in the series with Aspergillus nidulans, against Candida albicans [1], in the series on Candida parapsilosis, against Candida albicans [2], with Candida albicans [3] and in the series with Aspergillus flavus was > 31.2 µg/mL each time. Besides, the MIC was > 31.2 µg/mL against Aspergillus terreus; > 31.2 µg/mL with Nakaseomyces glabratus; > 31.2 µg/mL against Candida albicans [8]; > 31.2 µg/mL against Candida albicans [9]; 15.6 µg/mL (≈ 31.8 µM) in the series with Pichia kudriavzevii; > 31.2 µg/mL with Candida albicans [6]. In addition, the MIC against Candida albicans [7] was > 31.2 µg/mL.

(Values after ChEMBL document CHEMBL3817731, “Synthesis and investigation of novel benzimidazole derivatives as antifungal agents” (Bioorg Med Chem, 2016).)
